Experimental data from ChEMBL document CHEMBL3124885, “Discovery of 7-tetrahydropyran-2-yl chromans: β-site amyloid precursor protein cleaving enzyme 1 (BACE1) inhibitors that reduce amyloid β-protein (Aβ) in the central nervous system” (J Med Chem, 2014).

What was measured:
[1] = Dissociation constant, pKa of the compound by parallel capillary electrophoresis method; assay type: physicochemical
Summary of the method: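 pKa determined by a 24-point parallel capillary electrophoresis method, quantitation by UV absorbance at 229 nm.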

Brain [2] = assay: Fraction unbound in CD-1 mouse brain at 10 mg/kg, po measured at 1 hr; assay type: ADME, organism-based; parameters: dose 10 mg/kg, route oral; details: in vivo
Summary of the method: (§1)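 Male CD-1 mice, 3 per cohort, dosed 10 mg/kg orally; brains harvested at 1 and 4 h.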

[3] = Ratio of unbound drug level in brain to plasma in CD-1 mouse measured at 1 hr; assay type: ADME; details: for Kp uu at 1 h: CD-1, mouse, read-out: K(p,uu,brain)
Summary of the method: (§2)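 Male CD-1 mice given 10 mg/kg po, 3 per cohort; plasma and brain collected at 1 and 4 h. Free brain/plasma ratio from unbound concentrations; coverage ratio = free brain concentration divided by HEK293 Aβ₁₋₄₀ cell IC50.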

Mus musculus = assay: Hepatic clearance in CD-1 mouse at 3 mg/kg, iv; assay type: ADME, organism-based, Liver; parameters: dose 3 mg/kg, route intravenous; details: in vivo
Summary of the method: (§3)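 Male CD-1 mice, 3 per cohort, dosed 3 mg/kg iv and 10 mg/kg po; plasma drawn at 1 and 4 h, brains harvested from oral groups only. Formulations varied by compound: 40% PEG 400/10% EtOH/50% H₂O; 30% captisol in H₂O; iv 50 mM citrate in saline (pH 4); po 1% CMC/0.5% Tween/5 mM citrate in H₂O.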

Brain [4] = assay: Fraction unbound in CD-1 mouse brain at 10 mg/kg, po measured at 4 hrs; assay type: ADME, organism-based; parameters: dose 10 mg/kg, route oral; details: in vivo; summary of the method: as §1
Plasma [5] = assay: Unbound plasma concentration in CD-1 mouse at 3 mg/kg, iv and 10 mg/kg, po measured at 4 hrs; assay type: ADME, organism-based; details: in vivo; summary of the method: as §3
Plasma [6] = assay: Unbound plasma concentration in CD-1 mouse at 3 mg/kg, iv and 10 mg/kg, po measured at 1 hr; assay type: ADME, organism-based; details: in vivo; summary of the method: as §3
[7] = Clearance in CD-1 mouse liver microsomes at 1 uM after 20 mins by LC-MS/MS analysis in presence of NADPH; assay type: ADME, Microsome
Summary of the method: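 Compound at 1 μM incubated with mouse liver microsomes for 20 min at 37 °C with NADPH.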

[8] = Oral bioavailability in CD-1 mouse at 10 mg/kg; assay type: ADME, organism-based; details: in vivo
[9] = Ratio of unbound drug level in brain to plasma in CD-1 mouse measured at 4 hrs; assay type: ADME; details: for Kp uu at 4 h: CD-1, mouse, read-out: K(p,uu,brain); summary of the method: as §2
[10] = Ratio of unbound drug level in brain to plasma in Hartley guinea pig at 60 mg/kg, po measured at 5 hrs; assay type: ADME, organism-based, Cavia porcellus; parameters: dose 60 mg/kg, route oral; details: brain and plasma (unbound), read-out: K(p,uu,brain)
Summary of the method: (§4)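 Male Hartley guinea pigs given single oral doses of 30, 60 or 100 mg/kg in 1% CMC/0.5% Tween/5 mM citrate in H₂O, 6–8 animals per cohort. Plasma, brain and CSF sampled at 1–12 h; free brain to free plasma ratio computed.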

[11] = Fraction unbound in Hartley guinea pig brain at 60 mg/kg, po measured at 5 hrs; assay type: ADME, organism-based, Cavia porcellus; parameters: dose 60 mg/kg, route oral; details: in vivo
[12] = Unbound plasma concentration in Hartley guinea pig at 60 mg/kg, po measured at 3 hrs; assay type: ADME, organism-based, Cavia porcellus; parameters: dose 60 mg/kg, route oral; details: in vivo
Summary of the method: (§5)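 Male Hartley guinea pigs were dosed orally at 30, 60 or 100 mg/kg, with six or eight animals per cohort. The vehicle was either a suspension in 1% CMC/0.5% Tween/5 mM citrate in H₂O or a 40/10/50 PEG/EtOH/H₂O solution, depending on compound. Unbound plasma concentration was sampled at 1–12 h post-dose alongside brain, CSF and CSF Aβ₁₋₄₀.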

[13] = Ratio of unbound drug level in brain to plasma in Hartley guinea pig at 60 mg/kg, po measured at 3 hrs; assay type: ADME, organism-based, Cavia porcellus; parameters: dose 60 mg/kg, route oral; details: brain and plasma (unbound), read-out: K(p,uu,brain); summary of the method: as §4
[14] = Drug uptake in Hartley guinea pig CSF at 60 mg/kg, po measured at 5 hrs; assay type: ADME, organism-based, Cavia porcellus, Cerebrospinal fluid; parameters: dose 60 mg/kg, route oral; details: read-out: Drug uptake
Summary of the method: (§6)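 Male Hartley guinea pigs, oral dosing (CMC/Tween/citrate suspension or PEG/EtOH/H₂O solution), six or eight animals per cohort; CSF drug concentration (nM) measured at each time point.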

[15] = Drug uptake in Hartley guinea pig CSF at 60 mg/kg, po measured at 3 hrs; assay type: ADME, organism-based, Cavia porcellus, Cerebrospinal fluid; parameters: dose 60 mg/kg, route oral; details: read-out: Drug uptake; summary of the method: as §6
[16] = Unbound plasma concentration in Hartley guinea pig at 60 mg/kg, po measured at 5 hrs; assay type: ADME, organism-based, Cavia porcellus; parameters: dose 60 mg/kg, route oral; details: in vivo; summary of the method: as §5
[17] = Fraction unbound in Hartley guinea pig brain at 60 mg/kg, po measured at 3 hrs; assay type: ADME, organism-based, Cavia porcellus; parameters: dose 60 mg/kg, route oral; details: in vivo

C[C@@]12COCC[C@H]1Oc1ccc(-c3cccnc3F)cc1[C@@]21COC(N)=N1 (racemic)
pKa [1]: 6.4

CN1C(=O)[C@]2(N=C1N)c1cc(-c3cc(F)cc(Cl)c3)ccc1O[C@H]1CCOC[C@@H]12 (racemic)
Drug uptake(free) (Brain [2]): 0.28 nM
Kp uu at 1 h [3]: 0.032
CLH (Mus musculus): 22 mL/min/kg
Drug uptake(free) (Brain [4]): 0.49 nM
Cp(f) (Plasma [5]): 17 nM
Cp(f) (Plasma [6]): 8.7 nM
CLhep predicted at 1 µM [7]: 32 mL/min/kg
bioavailability [8]: 67%
Kp uu at 4 h [9]: 0.029

CN1C(=O)[C@]2(N=C1N)c1cc(-c3cccnc3F)c(F)cc1O[C@H]1CCOC[C@@H]12 (racemic)
CLhep predicted at 1 µM [7]: 40 mL/min/kg

C[C@H]1OCC[C@H]2Oc3ccc(-c4cccnc4F)cc3[C@]3(N=C(N)N(C)C3=O)[C@H]12 (racemic)
Drug uptake(free) (Brain [2]): 7.1 nM
Kp uu at 1 h [3]: 0.027
CLH (Mus musculus): 72 mL/min/kg
Drug uptake(free) (Brain [4]): < 0.75 nM
Cp(f) (Plasma [5]): 63 nM
Cp(f) (Plasma [6]): 260 nM
CLhep predicted at 1 µM [7]: 51 mL/min/kg
bioavailability [8]: 75%
Kp uu at 4 h [9]: < 0.012

CN1C(=O)[C@]2(N=C1N)c1cc(-c3cccnc3F)ccc1O[C@H]1CCOC[C@@H]12 (racemic)
Drug uptake(free) (Brain [2]): 11 nM
K(p,uu,brain) ([3]; mouse, 1 h): 0.034
CLH (Mus musculus): 70 mL/min/kg
Drug uptake(free) (Brain [4]): 8.4 nM
Cp(f) (Plasma [5]): 75 nM
Cp(f) (Plasma [6]): 320 nM
CLhep predicted at 1 µM [7]: 46 mL/min/kg
K(p,uu,brain) ([9]; mouse, 4 h): 0.11

CN1C(=O)[C@]2(N=C1N)c1cc(-c3cccc(OC(F)F)c3)c(F)cc1O[C@H]1CCOC[C@@H]12 (racemic)
CLhep predicted at 1 µM [7]: 21 mL/min/kg

C[C@]12CCOC[C@@H]1[C@]1(COC(N)=N1)c1cc(-c3cccnc3F)ccc1O2 (racemic)
CLhep predicted at 1 µM [7]: 61 mL/min/kg

C[C@]12CCOC[C@@H]1[C@]1(COC(N)=N1)c1cc(-c3cc(F)cc(Cl)c3)ccc1O2
Drug uptake(free) (Brain [2]): 7.2 nM
Kp uu at 1 h [3]: 0.76
pKa [1]: 6.7
CLH (Mus musculus): 48 mL/min/kg
Drug uptake(free) (Brain [4]): 2.5 nM
Cp(f) (Plasma [5]): 3.7 nM
Cp(f) (Plasma [6]): 9.5 nM
CLhep predicted at 1 µM [7]: 57 mL/min/kg
bioavailability [8]: 43%
Kp uu at 4 h [9]: 0.68

CN1C(=O)[C@]2(N=C1N)c1cc(-c3cncc(F)c3)ccc1O[C@H]1CCOC[C@@H]12 (racemic)
Drug uptake(free) (Brain [2]): 4.4 nM
Kp uu at 1 h [3]: 0.028
CLH (Mus musculus): 140 mL/min/kg
Drug uptake(free) (Brain [4]): < 2.3 nM
Cp(f) (Plasma [5]): 17 nM
Cp(f) (Plasma [6]): 160 nM
CLhep predicted at 1 µM [7]: 45 mL/min/kg
bioavailability [8]: 38%
Kp uu at 4 h [9]: < 0.14

C[C@]12CCOC[C@@H]1[C@]1(COC(N)=N1)c1cc(-c3cncc(Cl)c3)ccc1O2 (racemic)
Drug uptake(free) (Brain [2]): 18 nM
Kp uu at 1 h [3]: 0.082
CLH (Mus musculus): 34 mL/min/kg
Drug uptake(free) (Brain [4]): 5.8 nM
Cp(f) (Plasma [5]): 120 nM
Cp(f) (Plasma [6]): 220 nM
CLhep predicted at 1 µM [7]: 60 mL/min/kg
bioavailability [8]: 76%
Kp uu at 4 h [9]: 0.048

C[C@]12CCOC[C@@H]1[C@]1(COC(N)=N1)c1cc(-c3cccnc3F)c(F)cc1O2 (racemic)
CLhep predicted at 1 µM [7]: 84 mL/min/kg

CN1C(=O)[C@]2(N=C1N)c1cc(-c3cncc(Cl)c3)ccc1O[C@H]1CCOC[C@@H]12 (racemic)
Drug uptake(free) (Brain [2]): 1 nM
Kp uu at 1 h [3]: 0.038
CLH (Mus musculus): 110 mL/min/kg
Drug uptake(free) (Brain [4]): < 0.8 nM
Cp(f) (Plasma [5]): 7.5 nM
Cp(f) (Plasma [6]): 26 nM
CLhep predicted at 1 µM [7]: 54 mL/min/kg
bioavailability [8]: 19%
Kp uu at 4 h [9]: < 0.11

C[C@H]1OCC[C@H]2Oc3ccc(-c4cccnc4F)cc3[C@@]3(COC(N)=N3)[C@H]12 (racemic)
pKa [1]: 6.4

CN1C(=O)[C@]2(N=C1N)c1cc(-c3cccc(C#N)c3)ccc1O[C@H]1CCOC[C@@H]12
Kp uu at 5 h [10]: 0.085
Drug uptake(free) [11]: 6.7 nM
Cp(f) [12]: 260 nM
Kp uu at 3 h [13]: 0.046
concentration at 5 h [14]: 40 nM
concentration at 3 h [15]: 90 nM
Cp(f) [16]: 79 nM
Drug uptake(free) [17]: 12 nM

CN1C(=O)[C@]2(N=C1N)c1cc(-c3cccnc3F)ccc1O[C@H]1CCOC[C@@]12C (racemic)
Drug uptake(free) (Brain [2]): 1.9 nM
Kp uu at 1 h [3]: 0.036
CLH (Mus musculus): 51 mL/min/kg
Drug uptake(free) (Brain [4]): 3.7 nM
Cp(f) (Plasma [5]): 25 nM
Cp(f) (Plasma [6]): 53 nM
CLhep predicted at 1 µM [7]: 55 mL/min/kg
bioavailability [8]: 15%
Kp uu at 4 h [9]: 0.15

CN1C(=O)[C@]2(N=C1N)c1cc(-c3cccc(C#N)c3)ccc1O[C@H]1CCOC[C@@H]12 (racemic)
Drug uptake(free) (Brain [2]): 3 nM
Kp uu at 1 h [3]: 0.014
CLH (Mus musculus): 35 mL/min/kg
Drug uptake(free) (Brain [4]): 4.3 nM
Cp(f) (Plasma [5]): 170 nM
Cp(f) (Plasma [6]): 210 nM
CLhep predicted at 1 µM [7]: 17 mL/min/kg
bioavailability [8]: 103%
Kp uu at 4 h [9]: 0.025

C[C@]12CCOC[C@@H]1[C@]1(COC(N)=N1)c1cc(-c3cncc(Cl)c3)c(F)cc1O2 (racemic)
CLhep predicted at 1 µM [7]: 65 mL/min/kg
